Data taken from PMC4289021 (Nature, 2014).

T1: TNKS(5ARC) (human, UniProt O95271 173-961)
T1 sequence (looked up): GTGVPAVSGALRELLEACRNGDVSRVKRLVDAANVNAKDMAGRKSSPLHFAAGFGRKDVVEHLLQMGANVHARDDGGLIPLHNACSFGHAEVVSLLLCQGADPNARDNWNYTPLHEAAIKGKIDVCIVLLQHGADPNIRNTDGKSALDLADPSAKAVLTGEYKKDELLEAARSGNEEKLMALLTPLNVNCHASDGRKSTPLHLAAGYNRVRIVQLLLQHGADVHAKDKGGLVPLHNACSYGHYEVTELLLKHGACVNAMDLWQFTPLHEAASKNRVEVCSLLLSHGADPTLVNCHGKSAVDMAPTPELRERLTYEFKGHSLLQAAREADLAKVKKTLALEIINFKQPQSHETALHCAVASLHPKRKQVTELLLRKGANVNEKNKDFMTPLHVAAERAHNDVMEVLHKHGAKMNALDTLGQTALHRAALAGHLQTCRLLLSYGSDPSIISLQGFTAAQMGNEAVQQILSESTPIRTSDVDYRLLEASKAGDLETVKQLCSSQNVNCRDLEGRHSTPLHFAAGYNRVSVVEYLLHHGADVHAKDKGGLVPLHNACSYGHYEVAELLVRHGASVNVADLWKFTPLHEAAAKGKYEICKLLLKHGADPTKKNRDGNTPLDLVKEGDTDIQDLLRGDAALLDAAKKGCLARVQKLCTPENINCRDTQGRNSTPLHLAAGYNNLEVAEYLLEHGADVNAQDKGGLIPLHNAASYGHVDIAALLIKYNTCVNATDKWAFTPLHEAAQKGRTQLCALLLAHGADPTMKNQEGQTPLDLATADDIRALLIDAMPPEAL

T2: Full-length mouse tankyrase-1 (mouse, UniProt Q6PFX9 1-1320)
T2 sequence (looked up): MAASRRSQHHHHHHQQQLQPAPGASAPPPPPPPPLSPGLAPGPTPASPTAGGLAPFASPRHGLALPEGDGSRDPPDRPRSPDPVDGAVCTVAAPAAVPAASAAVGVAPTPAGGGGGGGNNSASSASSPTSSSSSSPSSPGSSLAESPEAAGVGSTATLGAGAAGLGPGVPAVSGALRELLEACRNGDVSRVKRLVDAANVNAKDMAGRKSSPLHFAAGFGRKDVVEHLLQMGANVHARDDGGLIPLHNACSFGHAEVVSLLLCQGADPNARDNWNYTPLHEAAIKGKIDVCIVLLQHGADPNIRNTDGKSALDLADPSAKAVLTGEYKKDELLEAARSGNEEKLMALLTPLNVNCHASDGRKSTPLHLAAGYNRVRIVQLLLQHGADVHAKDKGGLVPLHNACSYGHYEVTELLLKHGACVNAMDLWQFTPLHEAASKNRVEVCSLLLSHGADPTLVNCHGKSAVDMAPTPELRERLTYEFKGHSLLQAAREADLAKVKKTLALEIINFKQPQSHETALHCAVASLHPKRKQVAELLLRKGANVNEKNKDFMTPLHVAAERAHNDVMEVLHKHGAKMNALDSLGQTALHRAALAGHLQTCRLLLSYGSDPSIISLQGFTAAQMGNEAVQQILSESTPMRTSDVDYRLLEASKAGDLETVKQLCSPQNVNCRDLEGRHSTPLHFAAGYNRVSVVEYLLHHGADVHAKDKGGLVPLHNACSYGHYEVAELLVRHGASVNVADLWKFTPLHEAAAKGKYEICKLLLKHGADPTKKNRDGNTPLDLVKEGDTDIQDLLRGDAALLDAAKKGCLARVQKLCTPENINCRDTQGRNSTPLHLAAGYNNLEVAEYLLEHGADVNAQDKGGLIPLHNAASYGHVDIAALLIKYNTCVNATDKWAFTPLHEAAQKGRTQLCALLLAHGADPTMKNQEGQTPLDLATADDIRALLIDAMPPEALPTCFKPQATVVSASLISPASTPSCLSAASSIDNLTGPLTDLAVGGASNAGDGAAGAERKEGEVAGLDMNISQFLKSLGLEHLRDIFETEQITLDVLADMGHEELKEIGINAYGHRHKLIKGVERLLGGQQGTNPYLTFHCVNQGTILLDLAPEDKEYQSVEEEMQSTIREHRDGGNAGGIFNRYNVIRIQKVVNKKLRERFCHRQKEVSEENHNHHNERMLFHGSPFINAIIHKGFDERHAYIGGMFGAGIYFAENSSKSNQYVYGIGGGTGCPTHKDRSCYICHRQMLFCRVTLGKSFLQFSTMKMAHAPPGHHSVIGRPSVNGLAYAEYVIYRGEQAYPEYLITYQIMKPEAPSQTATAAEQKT


Tests used:
[1] = system: full-length RNF146 or RNF146(RING-WWE); assay: E2~Ub/lysine reactivity assay with UbcH5; type: biochemical, human; conditions: ligand added to full-length RNF146 or RING-WWE fragment, not RING-only construct
Method in brief: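 Mouse RNF146(RING-WWE) (residues 30–183), made from a GST-tagged construct with TEV cleavage, or His6-T7-tagged full-length RNF146. UbcH5~Ub was charged by wheat E1 (1.5 μM) with 100 μM E2, 200 μM K0 Ub, 2.5 mM MgCl2 and 2 mM ATP in PBS at 37 °C for 30 min, then SEC-purified. Final: 25 μM E2, 4 or 8 μM E3, ± iso-ADPr. Started with 40 mM L-lysine at 35 °C; sampled 1–15 min; non-reducing SDS-PAGE, Coomassie/Oriole stain.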

[2] = target: T1, TNKS(5ARC); assay: pull-down
[3] = target: T1, TNKS(5ARC); assay: SEC-MALS
[4] = target: T2, Full-length mouse tankyrase-1; assay: pull-down

| Molecule | binding result [2] | other results |
| --- | --- | --- |
| poly(ADP-ribose) [PAR] |  | activation of Ub transfer from UbcH5~Ub to lysine [1]: robust activation |
| GST-RNF146(1–205) (domain or fragment, human, UniProt Q9NTX7-2 1-205, looked up) MAGCGEIDHSINMLPTNRKANESCSNTAPSLTVPECAICLQTCVHPVSLPCKHVFCYLCVKGASWLGKRCALCRQEIPEDFLDKPTLLSPEELKAASRGNGEYAWYYEGRNGWWQYDERTSRELEDAFSKGKKNTEMLIAGFLYVADLENMVQYRRNEHGRRRKIKRDIIDIPKKGVAGLRLDCDANTVNLARESSADGADSVSA | binds |  |
| GST-RNF146 G337V/G338V (natural protein, human, UniProt Q9NTX7-2 1-358, looked up) MAGCGEIDHSINMLPTNRKANESCSNTAPSLTVPECAICLQTCVHPVSLPCKHVFCYLCVKGASWLGKRCALCRQEIPEDFLDKPTLLSPEELKAASRGNGEYAWYYEGRNGWWQYDERTSRELEDAFSKGKKNTEMLIAGFLYVADLENMVQYRRNEHGRRRKIKRDIIDIPKKGVAGLRLDCDANTVNLARESSADGADSVSAQSGASVQPLVSSVRPLTSVDGQLTSPATPSPDASTSLEDSFAHLQLSGDNTAERSHRGEGEEDHESPSSGRVPAPDTSIEETESDASSDSEDVSAVVAQHSLTQQRLLVSNANQTVPDRSDRSGTDRSVAGVVTVSVSVRSRRPDGQCTVTEV | binds |  |
| His6-T7-RNF146 (full-length) (natural protein, human, UniProt Q9NTX7-2 1-358, looked up) MAGCGEIDHSINMLPTNRKANESCSNTAPSLTVPECAICLQTCVHPVSLPCKHVFCYLCVKGASWLGKRCALCRQEIPEDFLDKPTLLSPEELKAASRGNGEYAWYYEGRNGWWQYDERTSRELEDAFSKGKKNTEMLIAGFLYVADLENMVQYRRNEHGRRRKIKRDIIDIPKKGVAGLRLDCDANTVNLARESSADGADSVSAQSGASVQPLVSSVRPLTSVDGQLTSPATPSPDASTSLEDSFAHLQLSGDNTAERSHRGEGEEDHESPSSGRVPAPDTSIEETESDASSDSEDVSAVVAQHSLTQQRLLVSNANQTVPDRSDRSGTDRSVAGGGTVSVSVRSRRPDGQCTVTEV |  | binding result [3]: binds |
| GST-RNF146-R163A (natural protein, human, UniProt Q9NTX7-2 1-358, looked up) MAGCGEIDHSINMLPTNRKANESCSNTAPSLTVPECAICLQTCVHPVSLPCKHVFCYLCVKGASWLGKRCALCRQEIPEDFLDKPTLLSPEELKAASRGNGEYAWYYEGRNGWWQYDERTSRELEDAFSKGKKNTEMLIAGFLYVADLENMVQYRRNEHGRRAKIKRDIIDIPKKGVAGLRLDCDANTVNLARESSADGADSVSAQSGASVQPLVSSVRPLTSVDGQLTSPATPSPDASTSLEDSFAHLQLSGDNTAERSHRGEGEEDHESPSSGRVPAPDTSIEETESDASSDSEDVSAVVAQHSLTQQRLLVSNANQTVPDRSDRSGTDRSVAGGGTVSVSVRSRRPDGQCTVTEV |  | binding result [4]: binds |

Now from value to molecule, other results behind:

| binding result [2] | Molecule | other results |
| --- | --- | --- |
| binds | GST-RNF146 (full-length, wt) (natural protein, human, UniProt Q9NTX7-2 1-358, looked up) MAGCGEIDHSINMLPTNRKANESCSNTAPSLTVPECAICLQTCVHPVSLPCKHVFCYLCVKGASWLGKRCALCRQEIPEDFLDKPTLLSPEELKAASRGNGEYAWYYEGRNGWWQYDERTSRELEDAFSKGKKNTEMLIAGFLYVADLENMVQYRRNEHGRRRKIKRDIIDIPKKGVAGLRLDCDANTVNLARESSADGADSVSAQSGASVQPLVSSVRPLTSVDGQLTSPATPSPDASTSLEDSFAHLQLSGDNTAERSHRGEGEEDHESPSSGRVPAPDTSIEETESDASSDSEDVSAVVAQHSLTQQRLLVSNANQTVPDRSDRSGTDRSVAGGGTVSVSVRSRRPDGQCTVTEV |  |
| binds | GST-RNF146 G199V (natural protein, human, UniProt Q9NTX7-2 1-358, looked up) MAGCGEIDHSINMLPTNRKANESCSNTAPSLTVPECAICLQTCVHPVSLPCKHVFCYLCVKGASWLGKRCALCRQEIPEDFLDKPTLLSPEELKAASRGNGEYAWYYEGRNGWWQYDERTSRELEDAFSKGKKNTEMLIAGFLYVADLENMVQYRRNEHGRRRKIKRDIIDIPKKGVAGLRLDCDANTVNLARESSADVADSVSAQSGASVQPLVSSVRPLTSVDGQLTSPATPSPDASTSLEDSFAHLQLSGDNTAERSHRGEGEEDHESPSSGRVPAPDTSIEETESDASSDSEDVSAVVAQHSLTQQRLLVSNANQTVPDRSDRSGTDRSVAGGGTVSVSVRSRRPDGQCTVTEV |  |
